Data on 7 molecules can be found in paper PMC9674260 (Proceedings of the National Academy of Sciences of the …, 2022).

Where two headings read alike, the source gives them in different places.

Test [1] deals with AT2 cells in alveolospheres. In kind it is cell-based, mouse. To be noted: LGK974 alone, 2 wk.
In test [2] the target is T1, LRP6 E1 (Homo sapiens, UniProt O75581).
T1 sequence (O75581 20-326): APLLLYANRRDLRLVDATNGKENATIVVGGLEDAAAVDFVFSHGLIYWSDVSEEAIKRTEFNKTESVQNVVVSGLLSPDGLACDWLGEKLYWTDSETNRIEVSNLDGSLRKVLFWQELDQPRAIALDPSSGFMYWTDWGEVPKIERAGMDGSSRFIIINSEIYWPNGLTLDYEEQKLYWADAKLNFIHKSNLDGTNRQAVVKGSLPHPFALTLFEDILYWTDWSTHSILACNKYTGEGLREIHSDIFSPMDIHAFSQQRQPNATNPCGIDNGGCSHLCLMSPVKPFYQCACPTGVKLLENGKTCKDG
As to the kind of experiment: SPR binding to immobilized LRP6 E1 domain. On the technique in general: In SPR one partner is held on a chip, and binding of the other changes the refractive index at the surface.

For test [3], the target named is LRP6 E1-E2. Kind of test: SPR binding to immobilized LRP6 E1-E2. More on the design: species or system human.
For test [4], the target named is LRP6 E3-E4 domains (human). Kind of test: SPR.
The target of test [5] is LRP6 E1-E2 domains (human). As to the kind of experiment: SPR.
In test [6] the test system is MC3T3-E1 cells. Kind of test: Osteogenic differentiation of MC3T3-E1 cells. In kind it is cell-based, murine. To be noted: MC3T3-E1 in om+ medium, 21 d; 5 µM Lr-EET-3.5, 1 µg SOST, 1 µM FabYW210 and FabYW211; four independent assays. The gist of the method: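 MC3T3-E1 cells were grown in differentiation medium (50 µg/mL ascorbate-2-phosphate, 10 mM β-glycerophosphate) or in control medium without these factors, plus LRP6-binding reagents (Fabs 1 µM, test compound 5 µM). Mineralized nodules were stained with alizarin red S at 21 d, and nodule area above the control-medium background was quantified. Bglap mRNA was measured by qRT-PCR after 1 wk. Values are means of four independent assays, with SD and one-way ANOVA.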

The test system of test [7] is Wnt1/sFRP-1 binding to LRP6-E1-E2. As to the kind of experiment: SPR competition with Wnt1/sFRP-1 for LRP6-E1-E2. Set-up: species or system human. To be noted: surface coated with LRP6-E1-E2 and saturated with competitor. The gist of the method:
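The SPR surface was coated with LRP6-E1-E2, then saturated with competitor or given buffer only. Wnt1/sFRP-1 (purified recombinant complex), competitor, or a mixture of the two was injected immediately afterward. Wnt1/sFRP-1 binding signal with or without competitor was inspected manually.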

Test [8] addresses LRP6 E3-E4. Kind of test: SPR binding to immobilized LRP6 E3-E4. Set-up: species or system human.
Test [9] addresses LRP6 E2. Conditions: read-out: KD, binding to E2 alone; previously reported; cited from earlier work.
For test [10], the target named is T2, full-length extracellular domain of LRP6 (E1-E4) (human, UniProt O75581 20-1370).
T2 sequence: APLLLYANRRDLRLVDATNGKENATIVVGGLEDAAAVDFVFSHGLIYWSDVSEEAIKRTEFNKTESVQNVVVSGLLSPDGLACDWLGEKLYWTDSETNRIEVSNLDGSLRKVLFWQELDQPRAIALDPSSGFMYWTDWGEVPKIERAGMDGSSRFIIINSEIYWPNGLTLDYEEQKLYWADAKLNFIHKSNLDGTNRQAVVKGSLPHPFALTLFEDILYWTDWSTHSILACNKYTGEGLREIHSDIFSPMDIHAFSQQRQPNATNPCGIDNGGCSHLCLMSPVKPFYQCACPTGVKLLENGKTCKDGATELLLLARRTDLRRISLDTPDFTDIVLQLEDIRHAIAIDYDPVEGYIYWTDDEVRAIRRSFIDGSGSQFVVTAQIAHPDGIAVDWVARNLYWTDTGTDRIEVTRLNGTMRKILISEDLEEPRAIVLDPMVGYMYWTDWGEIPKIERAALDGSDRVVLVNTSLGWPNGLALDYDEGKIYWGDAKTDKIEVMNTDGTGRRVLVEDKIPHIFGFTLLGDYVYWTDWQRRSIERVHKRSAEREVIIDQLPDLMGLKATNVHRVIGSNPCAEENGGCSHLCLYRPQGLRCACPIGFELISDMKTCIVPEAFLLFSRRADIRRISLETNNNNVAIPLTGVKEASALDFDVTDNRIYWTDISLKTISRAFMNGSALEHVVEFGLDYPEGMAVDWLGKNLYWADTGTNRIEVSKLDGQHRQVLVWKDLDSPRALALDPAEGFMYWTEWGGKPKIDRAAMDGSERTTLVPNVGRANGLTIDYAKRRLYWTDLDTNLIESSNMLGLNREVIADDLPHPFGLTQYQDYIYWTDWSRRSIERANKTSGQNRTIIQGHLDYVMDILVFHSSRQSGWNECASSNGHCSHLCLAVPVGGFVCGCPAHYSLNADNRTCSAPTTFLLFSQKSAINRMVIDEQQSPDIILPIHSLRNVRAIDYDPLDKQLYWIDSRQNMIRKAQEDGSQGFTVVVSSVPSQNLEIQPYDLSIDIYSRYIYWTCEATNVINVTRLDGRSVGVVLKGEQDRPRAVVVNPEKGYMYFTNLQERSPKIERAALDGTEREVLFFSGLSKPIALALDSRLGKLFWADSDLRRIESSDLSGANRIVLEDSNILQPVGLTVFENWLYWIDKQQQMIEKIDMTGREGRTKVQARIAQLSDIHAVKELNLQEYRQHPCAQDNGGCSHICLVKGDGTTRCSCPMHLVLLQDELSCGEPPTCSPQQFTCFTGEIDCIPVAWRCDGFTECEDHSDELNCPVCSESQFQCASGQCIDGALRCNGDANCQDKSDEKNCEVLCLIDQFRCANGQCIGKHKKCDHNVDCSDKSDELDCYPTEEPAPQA
Kind of test: SPR.

Test [11] deals with LRP6 E1-E2 domains (human). Kind of test: SPR. The source holds these as a separate data set.

For the molecule `Cc1cc(-c2ncc(CC(=O)Nc3ccc(-c4cnccn4)cn3)cc2C)ccn1` [LGK974], the “AT2 proliferation and formation of alveolospheres” value in test [1] was “abrogated AT2 proliferation and the formation of alveolospheres”.
Regarding DKK1: natural Wnt inhibitor Dickkopf-1, the “KD, E1 alone” value in [2] (SPR, no competitor, two state model) was “no detectable binding”. In addition, the “KD, E1-E2 in the presence of Lr-EET-3.5” value in [3] (surface saturated with 500 nM Lr-EET-3.5 and 500 nM CKP in every dilution) is reported as “ablated the binding”.
Consider “Dickkopf-1 (DKK1) (from UniProt O94907 32-266) (natural protein)”, for which the Kd in test [4] was found to be 43 nM; in test [5], 135 nM.
On to SOST: natural Wnt inhibitor sclerostin, for which, in test [2] (SPR competition, 500 nM Lr-EET-3.5), the “binding to E1 alone on addition of Lr-EET-3.5” value was “completely blocked”. Also, the “inhibition of matrix mineralization (alizarin red-S staining)” value in [6] is “comparable”. Also, the “effect on binding of WNT1/sFRP-1 to LRP6” value in [7] was “antagonistic effect”. For the same molecule, the “KD, E3-E4” value in test [8] (two state model) is “no interaction detected”. In test [9], the Kd was 1300 nM.
Take “sclerostin (SOST) (from UniProt Q9BQB4 24-213) (natural protein)”: in test [5], the KD in the presence of Lr-EET-3.5 was determined as 47 nM and the Kd is 3.3 nM.

B1: WNT1/secreted frizzled related protein 1 (sFRP-1) complex (complex)
chain 1: ANSSGRWWGIVNVASSTNLLTDSKSLQLVLEPSLQLLSRKQRRLIRQNPGILHSVSGGLQSAVRECKWQFRNRRWNCPTAPGPHLFGKIVNRGCRETAFIFAITSAGVTHSVARSCSEGSIESCTCDYRRRGPGGPDWHWGGCSDNIDFGRLFGREFVDSGEKGRDLRFLMNLHNNEAGRTTVFSEMRQECKCHGMSGSCTVRTCWMRLPTLRAVGDVLRDRFDGASRVLYGNRGSNRASRAELLRLEPEDPAHKPPSPHDLVYFEKSPNFCTYSGRLGTAGTAGRACNSSSPALDGCELLCCGRGHRTRTQRVTERCNCTFHWCCHVSCRNCTHTRVLHECL
chain 2: SEYDYVSFQSDIGPYQSGRFYTKPPQCVDIPADLRLCHNVGYKKMVLPNLLEHETMAEVKQQASSWVPLLNKNCHAGTQVFLCSLFAPVCLDRPIYPCRWLCEAVRDSCEPVMQFFGFYWPEMLKCDKFPEGDVCIAMTPPNATEASKPQGTTVCPPCDNELKSEAIIEHLCASEFALRMKIKEVKKENGDKKIVPKKKKPLKLGPIKKKDLKKLVLYLKNGADCPCHQLDNLSHHFLIMGRKVKSQYLLTAIHKWDKKNKEFKNFMKKMKNHECPTFQSVFK
Consider B1, for which the Kd amounted to 6 nM in [10]; 3.4 nM in [3] (read-out: KD, E1-E2, Wnt1/sFRP-1 as analyte, 1:1 binding model); 3.4 nM in [11]. For the same molecule, the “interaction with E3-E4” value in [8] (Wnt1/sFRP-1 as analyte) was “no interaction detected”.

B2: sclerostin (SOST) (natural protein)
chain: QGWQAFKNDATEIIPELGEYPEPPPELENNKTMNRAENGGRPPHHPFETKDVSEYSCRELHFTRYVTDGPCRSAKPVTELVCSGQCGPARLLPNAIGRGKWWRPSGPDFRCIPDRYRAQRVQLLCPGGEAPRARKVRLVASCKCKRLTRFHNQSELKDFGTEAARPQKGRKPRPRARSAKANQAELENAY
Turning to B2, in test [10], the “KD in the presence of Lr-EET-3.5” value turned out to be 41 nM and the Kd is 3.8 nM.
